From PMC2976041 (Biochemistry, 2010)

Target: T1, GFP-myo1e-tail (His6-GFP-myo1e-tail) (Homo sapiens, UniProt Q12965)
T1 sequence (Q12965 710-1108): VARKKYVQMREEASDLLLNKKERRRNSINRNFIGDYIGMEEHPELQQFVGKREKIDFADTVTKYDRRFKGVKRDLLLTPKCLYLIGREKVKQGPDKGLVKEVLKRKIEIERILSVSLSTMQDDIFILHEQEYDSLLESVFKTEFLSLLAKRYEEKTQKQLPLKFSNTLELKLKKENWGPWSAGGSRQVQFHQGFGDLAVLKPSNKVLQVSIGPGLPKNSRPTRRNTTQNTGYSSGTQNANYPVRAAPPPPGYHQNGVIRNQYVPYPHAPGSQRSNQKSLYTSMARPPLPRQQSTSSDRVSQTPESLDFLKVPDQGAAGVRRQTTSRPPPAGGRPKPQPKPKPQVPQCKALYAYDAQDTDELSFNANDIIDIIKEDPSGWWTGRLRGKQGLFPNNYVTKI
Experiment: LUV sedimentation, GFP fluorescence of supernatant
Format: binding
Outline: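 His6-GFP-myo1e-tail co-expressed with calmodulin in Sf9 cells, purified on Ni-NTA then MonoS, and quantified by A488 (ε 55,000 M⁻¹cm⁻¹). 40 nM protein was mixed with sucrose-loaded 100-nm LUVs (e.g., DOPC with 2% phosphoinositide) in HNa100 (10 mM HEPES pH 7.0, 100 mM NaCl, 1 mM EGTA, 1 mM DTT) with 1 µM calmodulin and 0.25 mg/ml GST. Spun 150,000 × g, 30 min, 25°C; supernatant GFP fluorescence read. Hyperbolic fit gave K_eff versus total lipid.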

Row | Structure (SMILES) | Kd [µM]
1 | CCCCCCCC/C=C\CCCCCCCC(=O)OC[C@H](COP(=O)(O)O[C@H]1[C@H](O)[C@@H](OP(=O)(O)O)[C@H](OP(=O)(O)O)[C@@H](OP(=O)(O)O)[C@H]1O)OC(=O)CCCCCCC/C=C\CCCCCCCC [2% 18:1 PtdIns(3,4,5)P3, 1,2-dioleoyl-sn-glycerol-3-phospho-(1’-myo-inositol-3’,4’,5’-trisphosphate)] | 3.2 ± 0.4
2 | CCCCCCCC/C=C\CCCCCCCC(=O)OC[C@H](COP(=O)(O)O[C@@H]1[C@H](O)[C@H](OP(=O)(O)O)[C@@H](O)[C@H](OP(=O)(O)O)[C@H]1O)OC(=O)CCCCCCC/C=C\CCCCCCCC [2% 18:1 PtdIns(3,5)P2, 1,2-dioleoyl-sn-glycerol-3-phospho-(1’-myo-inositol-3’,5’-bisphosphate)] | 13 ± 2.1
3 | CCCCCCCC/C=C\CCCCCCCC(=O)OC[C@H](COP(=O)(O)OC[C@H](N)C(=O)O)OC(=O)CCCCCCC/C=C\CCCCCCCC [80% DOPS, 1,2-dioleoyl-sn-glycero-3-phospho-L-serine] | 0.51 ± 0.1
4 | CCCCCCCC/C=C\CCCCCCCC(=O)OC[C@H](COP(=O)([O-])OCC[N+](C)(C)C)OC(=O)CCCCCCC/C=C\CCCCCCCC [100% DOPC, 1,2-dioleoyl-sn-glycero-3-phosphocholine] | > 400
